From ChEMBL document CHEMBL5108039, “Piperazine tethered bergenin heterocyclic hybrids: design, synthesis, anticancer activity, and molecular docking studies” (RSC Med Chem, 2022)

Columns and labels:
HCT-15 = experiment: Cytotoxicity against human HCT-15 cells assessed as cell growth inhibition; format: functional, cell-based
Outline: (§1)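 Compounds were dissolved in sterile DMSO as 10 mg ml−1 stocks and tested for in vitro growth inhibition of human cancer cell lines. Doxorubicin was the standard drug and DMSO (0.01%) the vehicle control. IC50 values are reported as means.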

CAL-27 [1] = experiment: Cytotoxicity against human CAL-27 cells assessed as cell growth inhibition; format: functional, cell-based; outline: as §1
SCC-9 [2] = experiment: Cytotoxicity against human SCC-9 cells assessed as cell growth inhibition; format: functional, cell-based; outline: as §1
A549 = experiment: Cytotoxicity against human A549 cells assessed as cell growth inhibition; format: functional, cell-based
Outline: (§2)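 Compounds were dissolved in sterile DMSO as 10 mg ml−1 stocks and tested in vitro for cytotoxicity in a cell-line panel, with DMSO (0.01%) as vehicle control and doxorubicin as standard. Mean IC50 values were reported, and the normal lung epithelial cells were tested up to 100 μM.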

MCF7 = experiment: Cytotoxicity against human MCF7 cells assessed as cell growth inhibition; format: functional, cell-based; outline: as §1
[3] = Cytotoxicity against human BEAS-2B cells assessed as cell growth inhibition; format: toxicity, cell-based; outline: as §2
CAL-27 [4] = experiment: Cell cycle arrest in human CAL-27 cells assessed as accumulation at G0/G1 phase at 31.5 uM incubated for 24 hrs by flow cytometry (reference value: 77.6 %); format: functional
CAL-27 [5] = experiment: Cell cycle arrest in human CAL-27 cells assessed as accumulation at G0/G1 phase at 63 uM incubated for 24 hrs by flow cytometry (reference value: 77.6 %); format: functional
CAL-27 [6] = experiment: Cell cycle arrest in human CAL-27 cells assessed as accumulation at S phase at 31.5 uM incubated for 24 hrs by flow cytometry (reference value: 3.6 %); format: functional
CAL-27 [7] = experiment: Cell cycle arrest in human CAL-27 cells assessed as accumulation at S phase at 63 uM incubated for 24 hrs by flow cytometry (reference value: 3.6 %); format: functional
CAL-27 [8] = experiment: Cell cycle arrest in human CAL-27 cells assessed as accumulation at G2/M phase at 31.5 uM incubated for 24 hrs by flow cytometry (reference value: 11.9 %); format: functional
CAL-27 [9] = experiment: Cell cycle arrest in human CAL-27 cells assessed as accumulation at G2/M phase at 63 uM incubated for 24 hrs by flow cytometry (reference value: 11.9 %); format: functional
SCC-9 [10] = experiment: Cell cycle arrest in human SCC-9 cells assessed as accumulation at G0/G1 phase at 46 uM incubated for 24 hrs by flow cytometry (reference value: 70.8 %); format: functional
SCC-9 [11] = experiment: Cell cycle arrest in human SCC-9 cells assessed as accumulation at G0/G1 phase at 92 uM incubated for 24 hrs by flow cytometry (reference value: 70.8 %); format: functional
SCC-9 [12] = experiment: Cell cycle arrest in human SCC-9 cells assessed as accumulation at S phase at 46 uM incubated for 24 hrs by flow cytometry (reference value: 14.4 %); format: functional
SCC-9 [13] = experiment: Cell cycle arrest in human SCC-9 cells assessed as accumulation at S phase at 92 uM incubated for 24 hrs by flow cytometry (reference value: 14.4 %); format: functional
SCC-9 [14] = experiment: Cell cycle arrest in human SCC-9 cells assessed as accumulation at G2/M phase at 46 uM incubated for 24 hrs by flow cytometry (reference value: 14.2 %); format: functional
SCC-9 [15] = experiment: Cell cycle arrest in human SCC-9 cells assessed as accumulation at G2/M phase at 92 uM incubated for 24 hrs by flow cytometry (reference value: 14.2 %); format: functional
CAL-27 [16] = experiment: Induction of apoptosis in human CAL-27 cells assessed as live cells at 31.5 uM incubated for 24 hrs by Annexin V-FITC/PI staining based flow cytometric analysis (reference value: 99.8 %); format: functional
Outline: (§3)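 CAL27 cells were treated with vehicle, doxorubicin or test compounds at 10–63 μM, and apoptosis was assessed by annexin V–FITC/PI staining with flow cytometry. Cells were scored as live, early apoptotic, late apoptotic or necrotic. The vehicle was DMSO (0.01%).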

CAL-27 [17] = experiment: Induction of apoptosis in human CAL-27 cells assessed as early apoptotic cells at 31.5 uM incubated for 24 hrs by Annexin V-FITC/PI staining based flow cytometric analysis (reference value: 0.1 %); format: functional; outline: as §3
CAL-27 [18] = experiment: Induction of apoptosis in human CAL-27 cells assessed as late apoptotic cells at 31.5 uM incubated for 24 hrs by Annexin V-FITC/PI staining based flow cytometric analysis (reference value: 0.1 %); format: functional; outline: as §3
CAL-27 [19] = experiment: Induction of apoptosis in human CAL-27 cells assessed as necrotic cells at 31.5 uM incubated for 24 hrs by Annexin V-FITC/PI staining based flow cytometric analysis (reference value: 0.0 %); format: functional
CAL-27 [20] = experiment: Induction of apoptosis in human CAL-27 cells assessed as live cells at 63 uM incubated for 24 hrs by Annexin V-FITC/PI staining based flow cytometric analysis (reference value: 99.8 %); format: functional; outline: as §3
CAL-27 [21] = experiment: Induction of apoptosis in human CAL-27 cells assessed as early apoptotic cells at 63 uM incubated for 24 hrs by Annexin V-FITC/PI staining based flow cytometric analysis (reference value: 0.1 %); format: functional; outline: as §3
CAL-27 [22] = experiment: Induction of apoptosis in human CAL-27 cells assessed as late apoptotic cells at 63 uM incubated for 24 hrs by Annexin V-FITC/PI staining based flow cytometric analysis (reference value: 0.1 %); format: functional; outline: as §3
CAL-27 [23] = experiment: Induction of apoptosis in human CAL-27 cells assessed as necrotic cells at 63 uM incubated for 24 hrs by Annexin V-FITC/PI staining based flow cytometric analysis (reference value: 0.0 %); format: functional
SCC-9 [24] = experiment: Induction of apoptosis in human SCC-9 cells assessed as live cells at 46 uM incubated for 24 hrs by Annexin V-FITC/PI staining based flow cytometric analysis (reference value: 95.7 %); format: functional
SCC-9 [25] = experiment: Induction of apoptosis in human SCC-9 cells assessed as early apoptotic cells at 46 uM incubated for 24 hrs by Annexin V-FITC/PI staining based flow cytometric analysis (reference value: 2.8 %); format: functional
SCC-9 [26] = experiment: Induction of apoptosis in human SCC-9 cells assessed as late apoptotic cells at 46 uM incubated for 24 hrs by Annexin V-FITC/PI staining based flow cytometric analysis (reference value: 1.4 %); format: functional
SCC-9 [27] = experiment: Induction of apoptosis in human SCC-9 cells assessed as necrotic cells at 46 uM incubated for 24 hrs by Annexin V-FITC/PI staining based flow cytometric analysis (reference value: 0.1 %); format: functional
SCC-9 [28] = experiment: Induction of apoptosis in human SCC-9 cells assessed as live cells at 92 uM incubated for 24 hrs by Annexin V-FITC/PI staining based flow cytometric analysis (reference value: 95.7 %); format: functional
SCC-9 [29] = experiment: Induction of apoptosis in human SCC-9 cells assessed as early apoptotic cells at 92 uM incubated for 24 hrs by Annexin V-FITC/PI staining based flow cytometric analysis (reference value: 2.8 %); format: functional
SCC-9 [30] = experiment: Induction of apoptosis in human SCC-9 cells assessed as late apoptotic cells at 92 uM incubated for 24 hrs by Annexin V-FITC/PI staining based flow cytometric analysis (reference value: 1.4 %); format: functional
SCC-9 [31] = experiment: Induction of apoptosis in human SCC-9 cells assessed as necrotic cells at 92 uM incubated for 24 hrs by Annexin V-FITC/PI staining based flow cytometric analysis (reference value: 0.1 %); format: functional

With `COc1c(O)c(CN2CCN(CC(=O)Nc3nc4ccc(C)cc4s3)CC2)c2c(c1O)C1O[C@H](CO)[C@@H](O)[C@H](O)C1OC2=O` (some centres undefined) as the compound, how does the IC50 (HCT-15) read?
Its IC50 is > 100 µM.

And the IC50 (CAL-27 [1])?
Its IC50 is 63.7 µM.

And the IC50 (SCC-9 [2])?
Its IC50 is 91.9 µM.

And the IC50 (A549)?
Its IC50 is 90.6 µM.

And the IC50 (MCF7)?
Its IC50 is 74.5 µM.

And the IC50 [3]?
The IC50 was > 100 µM.

What about the Activity (CAL-27 [4]) of the same compound?
The Activity was 85.4%.

And the Activity (CAL-27 [5])?
Its Activity is 82.1%.

And the Activity (CAL-27 [6])?
The Activity was 3.7%.

What about the Activity (CAL-27 [7]) of the same compound?
The Activity was 3.2%.

What about the Activity (CAL-27 [8]) of the same compound?
Its Activity is 11.5%.

And the Activity (CAL-27 [9])?
Its Activity is 15.3%.

And the Activity (SCC-9 [10])?
The Activity was 76.9%.

What about the Activity (SCC-9 [11]) of the same compound?
The Activity was 85.7%.

What about the Activity (SCC-9 [12]) of the same compound?
The Activity was 11.3%.

And the Activity (SCC-9 [13])?
The Activity was 4.9%.

And the Activity (SCC-9 [14])?
Its Activity is 11.7%.

What about the Activity (SCC-9 [15]) of the same compound?
The Activity was 9.4%.

And the Activity (CAL-27 [16])?
The Activity was 89%.

What about the Activity (CAL-27 [17]) of the same compound?
Its Activity is 8.3%.

And the Activity (CAL-27 [18])?
The Activity was 2.6%.

And the Activity (CAL-27 [19])?
Its Activity is 0.4%.

What about the Activity (CAL-27 [20]) of the same compound?
The Activity was 81.1%.

What about the Activity (CAL-27 [21]) of the same compound?
The Activity was 11.7%.

And the Activity (CAL-27 [22])?
Its Activity is 4.2%.

What about the Activity (CAL-27 [23]) of the same compound?
Its Activity is 3%.

What about the Activity (SCC-9 [24]) of the same compound?
The Activity was 38.2%.

What about the Activity (SCC-9 [25]) of the same compound?
The Activity was 9.4%.

And the Activity (SCC-9 [26])?
Its Activity is 14.7%.

What about the Activity (SCC-9 [27]) of the same compound?
The Activity was 37.6%.

And the Activity (SCC-9 [28])?
Its Activity is 53.5%.

And the Activity (SCC-9 [29])?
The Activity was 7.5%.

What about the Activity (SCC-9 [30]) of the same compound?
The Activity was 12%.

And the Activity (SCC-9 [31])?
The Activity was 27%.
